Experimental data as given in paper PMC10983000 (Journal of Medicinal Chemistry, 2024).

Tests used:
[1] = test system: pAKT in T47D (PI3Kα^H1047R) cells; test: pAKT AlphaLISA assay, T47D; assay type: cell-based; settings: for IC50: Homo sapiens, T47D, 24 h, read-out: pAKT AlphaLISA IC50 T47D, T47D (PI3Kα^H1047R), inhibition of pAKT formation after 24 h of treatment
[2] = test system: pAKT in SKBR3 (PI3Kα^WT) cells; test: pAKT AlphaLISA assay, SKBR3; assay type: cell-based; settings: Homo sapiens, SK-BR-3, 24 h, read-out: pAKT AlphaLISA IC50 SKBR3
[3] = test system: T47D (PI3Kα^H1047R) cells; test: Viability assay; assay type: cell-based; settings: for viability selectivity 1047R/WT IC50: T47D vs SKBR3 viability IC50
[4] = Intrinsic clearance in human hepatocytes; assay type: in vitro ADME
[5] = Intrinsic clearance in mouse hepatocytes; assay type: in vitro ADME
Method in brief: (§1)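 CLint was derived by scaling in vitro half-lives measured in pooled hepatocytes.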

[6] = Intrinsic clearance in rat hepatocytes; assay type: in vitro ADME
Method in brief: as §1

[7] = Intrinsic clearance in dog hepatocytes; assay type: in vitro ADME
Method in brief: as §1

Mouse pharmacokinetics = assay type: in vivo, CD-1 Mouse
Rat pharmacokinetics = assay type: in vivo; settings: male, Sprague-Dawley, plasma, iv, 3 mg/kg
[8] = test system: pAKT in HCC1954 tumors (PI3Kα^H1047R); test: Single dose pharmacodynamic study, HCC1954 tumor model; assay type: in vivo, mouse; settings: PO 100 or 300 mg/kg single dose
Method in brief: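 Mice carried xenografts of HCC1954, an ER-/HER2+ human breast tumour line with endogenous PI3Kα H1047R. They received a single dose of test compound, and tumour pAKT modulation was measured at 1 h and at 8 h post dose.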

[9] = Metabolite ID in human hepatocytes; assay type: in vitro ADME

IC50 [1] [µM]	IC50 [2] [µM]	SMILES	other results
0.003	3.19	Cc1cc([C@@H](C)Nc2ccccc2C(=O)O)c2oc(N3CCC(C)(C)CC3)c(C)c(=O)c2c1 [Compound 4, reference compound]	
0.332	0.115	Cc1ccccc1C1NC(=O)c2cc(NC3COC3)cc(NC(=O)c3csc4ccccc34)c21 (stereo not shown) [Compound 5, reference compound]	
0.078	5.89	Cc1cc([C@@H](C)Nc2ccccc2C(=O)O)c2nc(N3CCCCC3)cc(=O)n2c1 [Compound 7]	viability selectivity 1047R/WT IC50 [3]: > 9
0.003	1.47	Cc1cc([C@@H](C)Nc2ccccc2C(=O)O)c2nc(N3CCCCC3)c(C)c(=O)n2c1 [Compound 8]	viability selectivity 1047R/WT IC50 [3]: > 83
0.179		Cc1cc(C(C)Nc2ccccc2C(=O)O)c2nc(N3CCC(C)(C)CC3)n(C)c(=O)c2c1 (stereo not shown) [Compound 9]	fold decrease in potency (viability) compared to compound 4 ([3]; T47D viability): 39 fold
2.54		Cc1cc(C(C)Nc2ccccc2C(=O)O)c2nc(N3CCCCC3)ncc2c1 (stereo not shown) [Compound 10]	
0.0003	> 10	Cc1cc([C@@H](C)Nc2ccccc2C(=O)O)c2nc(N3CCCCC3)c(F)c(=O)n2c1 [Compound 11]	
0.001	4.74	Cc1cc([C@@H](C)Nc2ccccc2C(=O)O)c2nc(N3CCCCC3)c(C#N)c(=O)n2c1 [Compound 12]	fold more potent than 8 ([1]; pAKT T47D): 3 fold; fold more stable in human hepatocytes than 8 ([4]; Clint human hepatocytes): 4 fold
0.028	> 10	Cc1cc([C@@H](C)Nc2ccccc2C(=O)O)c2nc(N3CCCCC3)c(C(F)(F)F)c(=O)n2c1 [Compound 13]	
> 10	> 10	Cc1cc([C@@H](C)Nc2ccccc2C(=O)O)c2nc(N3CCCCC3)c(C(N)=O)c(=O)n2c1 [Compound 14]	
		Cc1cc([C@@H](C)Nc2ccccc2C(=O)O)c2nc(N3CCC(F)(F)CC3)c(C#N)c(=O)n2c1 [Compound 17, (R)-2-((1-(3-Cyano-2-(4,4-difluoropiperidin-1-yl)-7-methyl-4-oxo-4H-pyrido[1,2-a]pyrimidin-9-yl)ethyl)amino)benzoic Acid]	fold decrease of intrinsic clearance in human hepatocytes compared to 12 [4]: 3 fold; CLint scaled [5]: 304 mL/min/kg; CLint scaled [6]: 70 mL/min/kg; CLint scaled [7]: 104 mL/min/kg; clearance (Mouse pharmacokinetics; female, CD-1, mouse, plasma, iv, 3 mg/kg): 180 mL/min/kg; bioavailability in rodents (Mouse pharmacokinetics; rodents (mouse and rat)): 48–57 %F; clearance (Rat pharmacokinetics): 46 mL/min/kg; pAKT inhibition after oral dosing [8]: negligible inhibition of pAKT; metabolite identified in human hepatocytes [9]: glucuronidation of the benzoic acid was the only discernible metabolite
		Cc1cc([C@@H](C)Nc2ccccc2C(=O)O)c2nc(C3CCC(F)(F)CC3)c(C#N)c(=O)n2c1 [Compound 19]	fold loss in potency in T47D cellular viability assay ([3]; on replacing the piperidine nitrogen (4,4-difluorocyclohexane)): 5 fold
0.015		Cc1cc([C@@H](C)Nc2ccc(Cl)cc2C(=O)O)c2nc(N3CCC(F)(F)CC3)c(C#N)c(=O)n2c1 [Compound 24]	
